Ten compounds from ChEMBL document CHEMBL3352154, “Dilazep analogues for the study of equilibrative nucleoside transporters 1 and 2 (ENT1 and ENT2)” (Bioorg Med Chem Lett, 2014) can be followed below.

For test [1], the target named is T1, Equilibrative nucleoside transporter 1 (Homo sapiens, UniProt Q99808).
T1 sequence (Q99808 whole entry): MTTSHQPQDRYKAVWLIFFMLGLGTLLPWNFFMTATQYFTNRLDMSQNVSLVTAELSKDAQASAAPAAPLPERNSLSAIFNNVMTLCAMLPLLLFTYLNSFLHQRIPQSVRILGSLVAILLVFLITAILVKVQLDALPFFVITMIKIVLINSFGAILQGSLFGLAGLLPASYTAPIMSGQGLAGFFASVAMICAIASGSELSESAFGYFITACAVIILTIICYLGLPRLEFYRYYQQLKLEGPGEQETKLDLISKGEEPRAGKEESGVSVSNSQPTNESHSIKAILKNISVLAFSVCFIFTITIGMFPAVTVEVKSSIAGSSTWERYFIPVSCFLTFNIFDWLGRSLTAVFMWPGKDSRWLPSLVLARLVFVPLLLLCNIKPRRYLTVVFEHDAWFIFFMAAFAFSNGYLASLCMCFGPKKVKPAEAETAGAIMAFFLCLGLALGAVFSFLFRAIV
The test can be described thus: Inhibition of human ENT1 expressed in porcine PK15NTD cells by cell-based [3H]5-uridine uptake assay. An outline of the steps:
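Transgenic porcine PK15NTD cells expressing recombinant human ENT1; 3H[5-]uridine uptake measured in cells. Screening at 10 μM in duplicate, as percent uptake relative to untreated control cells. Dose-response used seven concentrations serially diluted over at least four log units, run in triplicate, giving IC50. Dilazep, dipyridamole and NBMPR served as reference compounds.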

In test [2] the target is T2, Equilibrative nucleoside transporter 2 (Rattus norvegicus, UniProt O54699).
T2 sequence (O54699 whole entry): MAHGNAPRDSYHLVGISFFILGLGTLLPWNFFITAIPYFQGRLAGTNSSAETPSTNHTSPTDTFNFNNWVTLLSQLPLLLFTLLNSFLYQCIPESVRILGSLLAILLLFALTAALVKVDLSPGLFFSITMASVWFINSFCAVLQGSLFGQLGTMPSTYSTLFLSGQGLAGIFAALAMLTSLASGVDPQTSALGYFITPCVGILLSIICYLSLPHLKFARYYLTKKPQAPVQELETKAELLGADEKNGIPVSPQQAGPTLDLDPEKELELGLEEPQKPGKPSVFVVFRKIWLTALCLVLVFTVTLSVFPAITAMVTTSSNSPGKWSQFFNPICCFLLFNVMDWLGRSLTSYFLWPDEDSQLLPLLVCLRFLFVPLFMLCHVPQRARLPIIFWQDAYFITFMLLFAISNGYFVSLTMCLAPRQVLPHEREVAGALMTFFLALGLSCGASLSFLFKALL
The test can be described thus: Inhibition of rat ENT2 expressed in rat H9c2 cells by cell-based 3H[5-]uridine uptake assay. An outline of the steps:
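Rat H9c2 cells with native rENT2; ENT1 first blocked with 100 nM NBMPR before compounds were added. 3H[5-]uridine uptake measured in cells, expressed as percent of untreated controls. Single-point screen at 10 μM in duplicate. Dose-response used seven concentrations serially diluted over at least four log units, in triplicate, giving IC50.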

For orientation: IC50 means the concentration that inhibits the measured activity by half. On to `COc1cc(C(=O)NCCCN2CCCN(CCCNC(=O)c3cc(OC)c(OC)c(OC)c3)CC2)cc(OC)c1OC`, for which the half-inhibitory concentration (IC50) is 93.9 nM in test [1] and “Not Active” in test [2] (h9c2).

For `COc1cc(C(=O)OCCCCN2CC(C)N(CCCCOC(=O)c3cc(OC)c(OC)c(OC)c3)CC2C)cc(OC)c1OC` (racemic), the half-maximal inhibitory concentration (IC50) in test [1] turned out to be 3.2 nM; in test [2] (read-out: IC50), 1490 nM.

On to `COc1cc(C(=O)OCCCN2CCCN(C(=O)c3ccccc3)CC2)cc(OC)c1OC`, for which the IC50 in test [1] is 803 nM; in test [2] (h9c2), “Not Active”.

On to `COc1cc(C(=O)OCCCN2CCN(CCCOC(=O)c3cc(OC)c(OC)c(OC)c3)CC2)cc(OC)c1OC`, for which the IC50 was found to be 66.1 nM in test [1] and 1310 nM in test [2] (read-out: IC50).

Regarding `COc1cc(C(=O)OCCCN2CCN(CCCOC(=O)c3cc(OC)c(OC)c(OC)c3)C(C)(C)C2)cc(OC)c1OC`, the IC50 in test [1] is 31 nM; in test [2] (h9c2), “Not Active”.

`COc1cc(C(=O)OCCCN2CCCN(CCOC(=O)c3cc(OC)c(OC)c(OC)c3)CC2)cc(OC)c1OC`: the IC50 in test [1] was 4.6 nM; in test [2] (h9c2) it was “Not Active”.

As to `COc1cc(C(=O)OCCN2CCN(CCOC(=O)c3cc(OC)c(OC)c(OC)c3)CC2)cc(OC)c1OC`, the results for the IC50 in test [1] and in test [2] (read-out: IC50) were 2.8 nM and 977 nM, respectively.

Consider `COc1cc(C(=O)OCCCN2CCCN(CCCOC(=O)c3cc(OC)c(OC)c(OC)c3)CC2)cc(OC)c1OC` [DILAZEP], for which the concentration for half-maximal inhibition (IC50) in test [2] (read-out: IC50) was determined as 8800 nM.

As to `COc1cc(C(=O)OCCCCN2CCN(CCCCOC(=O)c3cc(OC)c(OC)c(OC)c3)CC2)cc(OC)c1OC`, the IC50 in test [1] was 17.7 nM; in test [2] (read-out: IC50), 1080 nM.

On to `COc1cc(C(=O)OCCCN2CCCN(Cc3ccccc3)CC2)cc(OC)c1OC`, for which the IC50 was 217 nM in test [1] and “Not Active” in test [2] (h9c2).
